Results as given in ChEMBL document CHEMBL2417469, “Synthesis of novel analogs of 2-pyrazoline obtained from [(7-chloroquinolin-4-yl)amino]chalcones and hydrazine as potential antitumor and antimalarial agents” (Eur J Med Chem, 2013).

Key:
Assay type in all cases: functional
OVCAR-3 = assay: Cytotoxicity against human OVCAR3 cells after 48 hrs by SRB assay; details: OVCAR-3, 48 h
In short: (§1)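 NCI 60-cell-line screen. Cells preincubated 24 h at 37 °C, 5% CO2; time-zero plates TCA-fixed. Compounds dissolved in DMSO and tested at five concentrations (100, 10, 1.0, 0.1, 0.01 µM) for 48 h continuous exposure. Adherent cells fixed with cold TCA (10% final), then SRB stained; absorbance at 515 nm. GI50, TGI and LC50 calculated from growth relative to time-zero and untreated controls.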

HOP-62 = assay: Cytotoxicity against human HOP62 cells after 48 hrs by SRB assay; details: HOP-62, 48 h; in short: as §1
SF-268 = assay: Cytotoxicity against human SF268 cells after 48 hrs by SRB assay; details: SF-268, 48 h; in short: as §1
Plasmodium falciparum = assay: Antimalarial activity against Plasmodium falciparum NF54 infected in human serum at 20 ug/ml after 48 hrs by fluorometric method
In short: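 Asynchronous P. falciparum NF54 at 1.5–2% parasitemia, 5% hematocrit in RPMI with 10% human serum, exposed 48 h at 37 °C under 90% N2/5% CO2/5% O2 at the stated concentration; parasite DNA stained with ethidium bromide after proteinase K lysis; viability % = (Flu treated − medium)/(Flu untreated − medium) ×100; triplicate.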

ACHN = assay: Cytotoxicity against human ACHN cells after 48 hrs by SRB assay; in short: as §1
HOP-92 = assay: Cytotoxicity against human HOP92 cells after 48 hrs by SRB assay; details: HOP-92, 48 h; in short: as §1
MCF7 = assay: Cytotoxicity against human MCF7 cells after 48 hrs by SRB assay; details: MCF7, 48 h; in short: as §1
NCI-H460 = assay: Cytotoxicity against human NCI-H460 cells after 48 hrs by SRB assay; details: NCI-H460, 48 h; in short: as §1
SN12C = assay: Cytotoxicity against human SN12C cells after 48 hrs by SRB assay; in short: as §1
HCC 2998 = assay: Cytotoxicity against human HCC2998 cells after 48 hrs by SRB assay; details: HCC 2998, 48 h; in short: as §1
MDA-MB-435 = assay: Cytotoxicity against human MDA-MB-435 cells after 48 hrs by SRB assay; details: MDA-MB-435, 48 h; in short: as §1
[1] = Cytotoxicity against human EKVX cells after 48 hrs by SRB assay; in short: as §1
SNB-19 = assay: Cytotoxicity against human SNB19 cells after 48 hrs by SRB assay; details: SNB-19, 48 h
In short: (§2)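 NCI 60-cell screen. Cells grew 24 h (37 °C, 5% CO2) before compound was added. Compounds were in DMSO and diluted in medium with gentamicin, then tested at five levels (100, 10, 1.0, 0.1, 0.01 µM) with 48 h continuous exposure. Adherent cells were fixed with TCA (10% final) and stained with 0.4% SRB, absorbance read at 515 nm. A time-zero plate was included. LC50 is the concentration giving 50% loss of protein relative to time zero.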

SK-MEL-28 = assay: Cytotoxicity against human SK-MEL-28 cells after 48 hrs by SRB assay; details: SK-MEL-28, 48 h; in short: as §1
RPMI-8226 = assay: Cytotoxicity against human RPMI8226 cells after 48 hrs by SRB assay; details: RPMI-8226, 48 h; in short: as §1
HCT-116 = assay: Cytotoxicity against human HCT116 cells after 48 hrs by SRB assay; details: HCT-116, 48 h; in short: as §1
T47D = assay: Cytotoxicity against human T47D cells after 48 hrs by SRB assay; in short: as §2
NCI-H226 = assay: Cytotoxicity against human NCI-H226 cells after 48 hrs by SRB assay; details: NCI-H226, 48 h; in short: as §1
OVCAR-8 = assay: Cytotoxicity against human OVCAR8 cells after 48 hrs by SRB assay; details: OVCAR-8, 48 h; in short: as §1
OVCAR-5 = assay: Cytotoxicity against human OVCAR5 cells after 48 hrs by SRB assay; details: OVCAR-5, 48 h; in short: as §1
SK-MEL-5 = assay: Cytotoxicity against human SK-MEL-5 cells after 48 hrs by SRB assay; details: SK-MEL-5, 48 h; in short: as §1
[2] = read-out: LC50 (the source's name)

## COc1ccc(C2CC(c3ccc(Nc4ccnc5cc(Cl)ccc45)cc3)=NN2C=O)cc1 (stereo not given)
OVCAR-3
  GI50: 14.5 µM
  LC50: > 100 µM
HOP-62
  GI50: 43.7 µM
  LC50 (50% lethal concentration): > 100 µM
SF-268
  GI50: > 100 µM
  LC50: > 100 µM
Plasmodium falciparum
  inhibition at 20 µg/mL: 0%
ACHN
  GI50: 7.02 µM
ACHN; [2]
  CC50: > 100 µM
HOP-92
  LC50 (concentration killing 50% of cells): > 100 µM
MCF7
  GI50: 8.78 µM
MCF7; [2]
  CC50: > 100 µM
NCI-H460
  GI50: > 100 µM
  LC50: > 100 µM
SN12C
  GI50: 12.6 µM
  LC50 (50% net cell kill relative to time zero): > 100 µM
HCC 2998
  GI50: 18.1 µM
  LC50: > 100 µM
MDA-MB-435
  GI50: 1.72 µM
  LC50: > 100 µM
[1]
  GI50: > 100 µM
  LC50: > 100 µM
SNB-19
  GI50: 5.65 µM
  LC50: > 100 µM
SK-MEL-28
  GI50: 20.9 µM
SK-MEL-28; [2]
  CC50: > 100 µM
RPMI-8226
  GI50: 2.71 µM
  LC50 (concentration killing 50% of cells): > 100 µM
HCT-116
  GI50: 9.97 µM
  LC50: > 100 µM
T47D
  GI50: 1.38 µM
  LC50 (concentration giving 50% cell kill relative to time zero): > 100 µM
NCI-H226
  GI50: > 100 µM
  LC50 (50% lethal concentration): > 100 µM
OVCAR-8
  GI50: 69.8 µM
  LC50 (50% net cell kill): > 100 µM
OVCAR-5
  GI50: > 100 µM
  LC50: > 100 µM
SK-MEL-5
  GI50: 0.62 µM
  LC50 (concentration killing 50% of cells present at time zero): > 100 µM
